# Reference: ChEMBL document CHEMBL1134485, “Diguanidino and "reversed" diamidino 2,5-diarylfurans as antimicrobial agents” (2001)
# What was measured:
# Nucleic Acid [1] = test system: Nucleic Acid
# Candida albicans [2] = experiment: In vitro minimum fungicidal concentration against Candida albicans.; format: functional
# Method in brief: (§1)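 Yeast MFC: after broth macrodilution (RPMI 1640/MOPS pH 7.0, 0.5 × 10³ to 2.5 × 10³ CFU/mL, 35 °C, 48 h or 72 h for C. neoformans, drug 100 to 0.09 µg/mL), 100 µL from tubes with complete inhibition plated on Sabouraud agar; lowest concentration yielding three or fewer colonies recorded.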
# Candida albicans [3] = experiment: In vitro minimum inhibitory concentration against Candida albicans.; format: functional
# Aspergillus fumigatus [4] = experiment: In vitro minimum fungicidal concentration required to inhibit Aspergillus fumigatus(MFC); format: functional
# Method in brief: (§2)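 Mould MFC: 100 µL aliquots from macrodilution tubes (RPMI 1640/MOPS pH 7.0, 0.5 × 10³ to 2.5 × 10³ CFU/mL conidial inoculum, 30 °C, 48-72 h, drug 100 to 0.09 µg/mL) showing complete growth inhibition plated on Sabouraud agar; MFC taken as lowest drug concentration giving three or fewer colonies.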
# Nucleic Acid [5] = test system: Nucleic Acid; remark: listed apart in the source
# Aspergillus fumigatus [6] = experiment: In vitro antimicrobial activity against Aspergillus fumigatus (MIC); format: functional
# [7] = test system: Mycobacterium tuberculosis; experiment: In vitro minimum inhibitory concentration required to inhibit Mycobacterium tuberculosis; format: functional
# Method in brief: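 M. tuberculosis H37Rv grown in BACTEC 12B medium; fluorometric broth microdilution (Microplate Alamar Blue Assay). […] MIC = lowest concentration reducing relative fluorescence units by ≥90% relative to control culture. Testing done by TAACF.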
# Aspergillus fumigatus [8] = experiment: Minimum inhibitory concentration required to inhibit 80% inoculum of Aspergillus fumigatus 119.00; format: functional
# Rhizopus arrhizus [9] = experiment: Minimum fungicidal concentration against Rhizopus arrhizus 117.89; format: functional
# Method in brief: as §2
# Aspergillus fumigatus [10] = experiment: Minimum inhibitory concentration required to inhibit 80% inoculum of Aspergillus fumigatus 182.99; format: functional
# Candida albicans [11] = experiment: Minimum inhibitory concentration required to inhibit 80% inoculum of Candida albicans 126.97; format: functional
# Method in brief: (§3)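 Broth macrodilution following NCCLS M27-T, drug dilutions 100 to 0.09 µg/mL, in RPMI 1640 with glutamine, no bicarbonate, buffered to pH 7.0 with 0.165 M MOPS. Inoculum grown at 35 °C, adjusted to 0.5 × 10³ to 2.5 × 10³ CFU/mL, incubated at 35 °C and read at 48 h. MIC80 is the lowest concentration giving […] visual turbidity relative to the growth-control tube.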
# Cryptococcus neoformans [12] = experiment: Minimum fungicidal concentration against Cryptococcus neoformans H99; format: functional
# Method in brief: as §1
# Candida albicans [13] = experiment: Minimum inhibitory concentration required to inhibit 80% inoculum of Candida albicans 159.95; format: functional
# Method in brief: as §3
# Candida albicans [14] = experiment: Minimum inhibitory concentration required to inhibit 100% inoculum of Candida albicans A39; format: functional
# Aspergillus flavus [15] = experiment: Minimum inhibitory concentration required to inhibit 100% inoculum of Aspergillus flavus 194.99; format: functional
# Aspergillus flavus [16] = experiment: Minimum inhibitory concentration required to inhibit 80% inoculum of Aspergillus flavus 141.88; format: functional
# Candida albicans [17] = experiment: Minimum inhibitory concentration required to inhibit 100% inoculum of Candida albicans 149.97; format: functional
# Fusarium solani [18] = experiment: Minimum inhibitory concentration required to inhibit 100% inoculum of Fusarium solani 152.89; format: functional
# Rhizopus arrhizus [19] = experiment: Minimum inhibitory concentration required to inhibit 80% inoculum of Rhizopus arrhizus 117.89; format: functional
# Method in brief: (§4)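 Mould broth macrodilution, drug dilutions 100 to 0.09 µg/mL, in RPMI 1640 buffered at pH 7.0 with 0.165 M MOPS. Isolates are grown on Sabouraud dextrose agar at 30 °C for 4-14 days. Conidia are harvested in 0.85% NaCl/0.05% Tween 80, counted by hemocytometer, and diluted to 0.5 × 10³ to 2.5 × 10³ CFU/mL. Cultures incubated at 30 °C for 48-72 h until the control grows. MIC80 read visually against the growth control.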
# Aspergillus fumigatus [20] = experiment: Antimicrobial activity against Aspergillus fumigatus (MIC); format: functional
# Candida albicans [21] = experiment: Minimum inhibitory concentration required to inhibit 100% inoculum of Candida albicans 126.97; format: functional
# Aspergillus fumigatus [22] = experiment: Minimum fungicidal concentration against Aspergillus fumigatus 182.99; format: functional
# Method in brief: as §2
# Aspergillus flavus [23] = experiment: Minimum inhibitory concentration required to inhibit 80% inoculum of Aspergillus flavus 194.99; format: functional
# Aspergillus fumigatus [24] = experiment: Minimum inhibitory concentration required to inhibit 80% inoculum of Aspergillus fumigatus 165.86; format: functional
# Aspergillus fumigatus [25] = experiment: Minimum inhibitory concentration required to inhibit 100% inoculum of Aspergillus fumigatus 168.95; format: functional
# Candida albicans [26] = experiment: Minimum inhibitory concentration required to inhibit 100% inoculum of Candida albicans 116.98; format: functional
# Aspergillus fumigatus [27] = experiment: Minimum inhibitory concentration required to inhibit 100% inoculum of Aspergillus fumigatus 119.00; format: functional
# Aspergillus flavus [28] = experiment: Minimum fungicidal concentration against Aspergillus flavus 194.99; format: functional
# Method in brief: as §2
# Candida albicans [29] = experiment: Minimum fungicidal concentration against Candida albicans 126.97; format: functional
# Method in brief: as §1
# Cryptococcus neoformans [30] = experiment: Minimum inhibitory concentration required to inhibit 100% inoculum of Cryptococcus neoformans H99; format: functional
# Candida albicans [31] = experiment: Minimum inhibitory concentration required to inhibit 80% inoculum of Candida albicans 156.97; format: functional
# Method in brief: as §3
# Aspergillus flavus [32] = experiment: Minimum fungicidal concentration against Aspergillus flavus 141.88; format: functional
# Method in brief: as §2
# Aspergillus fumigatus [33] = experiment: Minimum fungicidal concentration against Aspergillus fumigatus 153.90; format: functional
# Method in brief: as §2
# Aspergillus fumigatus [34] = experiment: Minimum inhibitory concentration required to inhibit 80% inoculum of Aspergillus fumigatus 168.95; format: functional
# Candida albicans [35] = experiment: Minimum fungicidal concentration against Candida albicans A39; format: functional
# Method in brief: as §1
# Aspergillus flavus [36] = experiment: Minimum inhibitory concentration required to inhibit 100% inoculum of Aspergillus flavus 107.96; format: functional
# Candida albicans [37] = experiment: Minimum inhibitory concentration required to inhibit 100% inoculum of Candida albicans 117.00; format: functional
# Aspergillus fumigatus [38] = experiment: Minimum inhibitory concentration required to inhibit 80% inoculum of Aspergillus fumigatus 153.90; format: functional
# Cryptococcus neoformans [39] = experiment: Minimum inhibitory concentration required to inhibit 80% inoculum of Cryptococcus neoformans H99; format: functional
# Method in brief: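 Broth macrodilution following NCCLS M27-T, drug dilutions 100 to 0.09 µg/mL, in RPMI 1640 with glutamine, no bicarbonate, MOPS 0.165 M, pH 7.0. Inoculum grown at 35 °C, 0.5 × 10³ to 2.5 × 10³ CFU/mL, incubated at 35 °C and interpreted at […]. MIC80 is the lowest concentration with turbidity […] of the growth control.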
# Aspergillus flavus [40] = experiment: Minimum inhibitory concentration required to inhibit 80% inoculum of Aspergillus flavus 107.96; format: functional
# Aspergillus fumigatus [41] = experiment: Minimum fungicidal concentration against Aspergillus fumigatus 119.00; format: functional
# Method in brief: as §2
# Candida albicans [42] = experiment: Minimum fungicidal concentration against Candida albicans 116.98; format: functional
# Method in brief: as §1
# Aspergillus fumigatus [43] = experiment: Minimum inhibitory concentration required to inhibit 100% inoculum of Aspergillus fumigatus 153.90; format: functional
# Fusarium solani [44] = experiment: Minimum fungicidal concentration against Fusarium solani 152.89; format: functional
# Method in brief: as §2
# Aspergillus flavus [45] = experiment: Minimum inhibitory concentration required to inhibit 100% inoculum of Aspergillus flavus 141.88; format: functional
# Aspergillus fumigatus [46] = experiment: Minimum inhibitory concentration required to inhibit 100% inoculum of Aspergillus fumigatus 165.86; format: functional
# Aspergillus flavus [47] = experiment: Minimum fungicidal concentration against Aspergillus flavus 107.96; format: functional
# Method in brief: as §2
# Candida albicans [48] = experiment: Minimum fungicidal concentration against Candida albicans 156.97; format: functional
# Method in brief: as §1
# Aspergillus fumigatus [49] = experiment: Minimum fungicidal concentration against Aspergillus fumigatus 168.95; format: functional
# Method in brief: as §2
# Candida albicans [50] = experiment: Minimum inhibitory concentration required to inhibit 80% inoculum of Candida albicans 116.98; format: functional
# Method in brief: as §3
# Candida albicans [51] = experiment: Minimum inhibitory concentration required to inhibit 100% inoculum of Candida albicans 156.97; format: functional
# Candida albicans [52] = experiment: Minimum fungicidal concentration against Candida albicans 159.95; format: functional
# Method in brief: as §1
# Rhizopus arrhizus [53] = experiment: Minimum inhibitory concentration required to inhibit 100% inoculum of Rhizopus arrhizus 117.89; format: functional
# Candida albicans [54] = experiment: Minimum fungicidal concentration against Candida albicans 149.97; format: functional
# Method in brief: as §1
# Aspergillus fumigatus [55] = experiment: Minimum fungicidal concentration against Aspergillus fumigatus 165.86; format: functional
# Method in brief: as §2
# Aspergillus fumigatus [56] = experiment: Minimum inhibitory concentration required to inhibit 100% inoculum of Aspergillus fumigatus 182.99; format: functional
# Candida albicans [57] = experiment: Minimum inhibitory concentration required to inhibit 80% inoculum of Candida albicans 117.00; format: functional
# Method in brief: as §3
# Candida albicans [58] = experiment: Minimum inhibitory concentration required to inhibit 80% inoculum of Candida albicans 149.97; format: functional
# Method in brief: as §3
# Candida albicans [59] = experiment: Minimum inhibitory concentration required to inhibit 80% inoculum of Candida albicans A39; format: functional
# Method in brief: as §3
# Fusarium solani [60] = experiment: Minimum inhibitory concentration required to inhibit 80% inoculum of Fusarium solani 152.89; format: functional
# Method in brief: as §4
# Candida albicans [61] = experiment: Minimum inhibitory concentration required to inhibit 100% inoculum of Candida albicans 159.95; format: functional
# Candida albicans [62] = experiment: Minimum fungicidal concentration against Candida albicans 117.00; format: functional
# Method in brief: as §1
smiles,measurement,setting,value
Cl.Cl.N=C(N)Nc1ccc(-c2ccc(-c3ccc(NC(=N)N)cc3)o2)cc1,ΔTm,Nucleic Acid [1],10.8
same,MFC,Candida albicans [2],25 µg/mL
same,MIC,Candida albicans [3],12.5 µg/mL
same,MFC,Aspergillus fumigatus [4],> 100 µg/mL
same,ΔTm,Nucleic Acid [5],21.6
same,MIC,Aspergillus fumigatus [6],100 µg/mL
same,MIC,[7],3.13 µg/mL
Cc1ccc(C(=N)Nc2ccc(-c3ccc(-c4ccc(NC(=N)c5ccc(C)cn5)cc4C)o3)c(C)c2)nc1,MIC,Aspergillus fumigatus [8],3.12 µg/mL
same,MFC,Rhizopus arrhizus [9],1.56 µg/mL
same,MIC,Aspergillus fumigatus [10],3.12 µg/mL
same,MIC,Candida albicans [11],1.56 µg/mL
same,MFC,Cryptococcus neoformans [12],> 100 µg/mL
same,MIC,Candida albicans [13],0.79 µg/mL
same,MIC,Candida albicans [14],1.56 µg/mL
same,MIC,Aspergillus flavus [15],6.25 µg/mL
same,MIC,Aspergillus flavus [16],3.12 µg/mL
same,MIC,Candida albicans [17],1.56 µg/mL
same,MIC,Fusarium solani [18],50 µg/mL
same,ΔTm,Nucleic Acid [1],10.8
same,MIC,Rhizopus arrhizus [19],0.78 µg/mL
same,MFC,Candida albicans [2],10 µg/mL
same,MIC,Aspergillus fumigatus [20],10 µg/mL
same,MIC,Candida albicans [21],3.12 µg/mL
same,MFC,Aspergillus fumigatus [22],> 100 µg/mL
same,MIC,Aspergillus flavus [23],3.12 µg/mL
same,MIC,Candida albicans [3],≤ 1 µg/mL
same,MIC,Aspergillus fumigatus [24],50 µg/mL
same,MFC,Aspergillus fumigatus [4],> 100 µg/mL
same,MIC,Aspergillus fumigatus [25],50 µg/mL
same,MIC,Candida albicans [26],1.56 µg/mL
same,MIC,Aspergillus fumigatus [27],50 µg/mL
same,MFC,Aspergillus flavus [28],> 100 µg/mL
same,MFC,Candida albicans [29],3.12 µg/mL
same,MIC,Cryptococcus neoformans [30],1.56 µg/mL
same,MIC,Candida albicans [31],1.56 µg/mL
same,MFC,Aspergillus flavus [32],> 100 µg/mL
same,MFC,Aspergillus fumigatus [33],> 100 µg/mL
same,MIC,Aspergillus fumigatus [34],10 µg/mL
same,MFC,Candida albicans [35],25 µg/mL
same,MIC,Aspergillus flavus [36],50 µg/mL
same,MIC,Candida albicans [37],3.12 µg/mL
same,MIC,Aspergillus fumigatus [38],3.12 µg/mL
same,MIC,Cryptococcus neoformans [39],1.56 µg/mL
same,MIC,Aspergillus flavus [40],3.12 µg/mL
same,MFC,Aspergillus fumigatus [41],> 100 µg/mL
same,MFC,Candida albicans [42],> 100 µg/mL
same,MIC,Aspergillus fumigatus [43],50 µg/mL
same,MFC,Fusarium solani [44],50 µg/mL
same,MIC,Aspergillus flavus [45],50 µg/mL
same,MIC,Aspergillus fumigatus [46],50 µg/mL
same,MFC,Aspergillus flavus [47],> 100 µg/mL
same,MFC,Candida albicans [48],> 100 µg/mL
same,ΔTm,Nucleic Acid [5],24.3
same,MFC,Aspergillus fumigatus [49],> 100 µg/mL
same,MIC,Candida albicans [50],1.56 µg/mL
same,MIC,Candida albicans [51],3.15 µg/mL
same,MFC,Candida albicans [52],3.12 µg/mL
same,MIC,Rhizopus arrhizus [53],1.56 µg/mL
same,MFC,Candida albicans [54],6.25 µg/mL
same,MFC,Aspergillus fumigatus [55],> 100 µg/mL
same,MIC,[7],2 µg/mL
same,MIC,Aspergillus fumigatus [56],50 µg/mL
same,MIC,Candida albicans [57],0.78 µg/mL
same,MIC,Candida albicans [58],0.78 µg/mL
same,MIC,Candida albicans [59],1.56 µg/mL
same,MIC,Fusarium solani [60],3.12 µg/mL
same,MIC,Candida albicans [61],1.58 µg/mL
same,MFC,Candida albicans [62],25 µg/mL
OC(Cn1cncn1)(Cn1cncn1)c1ccc(F)cc1F [FLUCONAZOLE],MFC,Candida albicans [2],25 µg/mL
same,MIC,Candida albicans [3],6.25 µg/mL
